Assay outcomes deposited in PubChem by Johns Hopkins Ion Channel Center.
TRPC4 inh: inhibitors of mouse TRPC4 channel, primary screen, Fluo4 calcium, HEK293 TRPC4beta/mu-opioid cells; B-score at 10 µM; DAMGO-evoked Fluo4 calcium flux; hits give low values; 300,000 tested, 0.39% active; AID 2247, 2010; Short transient receptor potential channel 4 (Mus musculus), Q9QUQ5;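 active = B-score over 3 SD under the library average, no early fluorescence shift, positive overall ratio signal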
Target sequence (Q9QUQ5 whole entry, looked up): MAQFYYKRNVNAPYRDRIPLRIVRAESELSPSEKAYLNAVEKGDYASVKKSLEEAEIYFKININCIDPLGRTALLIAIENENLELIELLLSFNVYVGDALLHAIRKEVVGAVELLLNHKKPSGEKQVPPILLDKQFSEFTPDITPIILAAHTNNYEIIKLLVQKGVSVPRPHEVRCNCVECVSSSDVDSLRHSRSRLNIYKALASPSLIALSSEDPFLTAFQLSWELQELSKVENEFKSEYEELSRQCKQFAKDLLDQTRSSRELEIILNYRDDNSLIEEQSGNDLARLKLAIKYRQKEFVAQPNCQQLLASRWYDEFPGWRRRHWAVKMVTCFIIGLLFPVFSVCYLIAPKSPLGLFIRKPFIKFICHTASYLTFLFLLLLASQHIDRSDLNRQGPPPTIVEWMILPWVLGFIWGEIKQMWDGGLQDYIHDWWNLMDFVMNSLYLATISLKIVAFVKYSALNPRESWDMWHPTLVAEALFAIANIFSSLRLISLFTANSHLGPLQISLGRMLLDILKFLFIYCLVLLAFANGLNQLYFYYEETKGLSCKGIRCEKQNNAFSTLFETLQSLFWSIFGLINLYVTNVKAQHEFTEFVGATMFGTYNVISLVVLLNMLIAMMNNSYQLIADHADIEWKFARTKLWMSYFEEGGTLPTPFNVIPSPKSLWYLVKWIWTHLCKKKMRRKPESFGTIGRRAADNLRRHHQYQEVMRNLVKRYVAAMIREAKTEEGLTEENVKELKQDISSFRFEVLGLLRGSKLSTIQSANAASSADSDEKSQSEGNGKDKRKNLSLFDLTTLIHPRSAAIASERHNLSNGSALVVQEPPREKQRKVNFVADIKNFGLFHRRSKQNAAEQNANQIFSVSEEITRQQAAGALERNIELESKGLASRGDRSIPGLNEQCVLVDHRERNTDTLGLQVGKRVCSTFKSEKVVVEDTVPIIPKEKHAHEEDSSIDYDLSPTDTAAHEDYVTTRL
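Material: HEK293 cells with stable TRPC4beta plus mu-opioid receptor expression; probe or stimulus: DAMGO in two steps, submaximal then maximal; technique: Fluo4 calcium fluorescence by kinetic imaging, 5 s 1 Hz baseline; measure: integrated fluorescence ratio relative to baseline, converted to per-well B score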
TRPC6 inhibitor: mouse TRPC6 channel inhibitors, primary screen, cell-based, HEK293, membrane potential dye; Short transient receptor potential channel 6 (Mus musculus), Q61143; ACh-evoked depolarization; hits give low values; B-score at 10 µM; 310,000 tested, 1.1% active; AID 2553, 2010;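 active = B-score under library mean minus 3 SD, initial fluorescence not abnormally high, positive integrated signal ratio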;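 note: B-score derived from integrated fluorescence ratio over the kinetic read; more negative B-score means stronger inhibition of depolarization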
TRPC4 agonist: activators of mouse TRPC4 channel, primary screen, Fluo4 calcium, HEK293 TRPC4beta/mu-opioid cells | 310,000 tested, 0.49% active | B-score at 10 µM | Short transient receptor potential channel 4 (Mus musculus), Q9QUQ5 | AID 2237, 2010 | Fluo4 calcium fluorescence; hits give high values;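 active = B-score above 5 SD of library B-scores, and initial fluorescence ratio not above library mean plus 5 SD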;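 note: positive B-score marks a calcium rise read as TRPC4 activation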
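Assay system – TRPC4beta and mu-opioid receptor HEK293 stable cells · Measured by – Fluo4 fluorescence, kinetic · Schedule – dye loading 45 min room temperature, 110 s kinetic read · Read-out – B-scored integrated calcium fluorescence ratio · Controls – buffer and maximal DAMGO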
TRPC4 PAM: positive allosteric modulators of TRPC4, primary screen, cell-based, mouse TRPC4beta, HEK293 mu-opioid, Fluo-4 calcium | DAMGO EC20, Fluo-4 Ca2+ flux; hits give high values | 310,000 tested, 0.42% active | Short transient receptor potential channel 4 (Mus musculus), Q9QUQ5 | AID 2227, 2009 | B-score at 10 µM;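 active = B-score of calcium response area above 5 SD of library B-scores, with initial fluorescence ratio within 5 SD of library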;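 note: B-score of integrated fluorescence ratio over time as area under calcium response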
TRPC6 activator: mouse TRPC6 channel activators, primary screen, cell-based, HEK293, membrane potential dye; Short transient receptor potential channel 6 (Mus musculus), Q61143; HEK293-TRPC6 membrane potential dye fluorescence; hits give high values; B-score at 10 µM; 310,000 tested, 0.13% active;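 active = B-score of the integrated fluorescence ratio above library mean plus 3 SD, and starting fluorescence ratio within library mean plus 5 SD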;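 note: higher score means more depolarization so channel activation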
TRPC4 spec 2: mouse TRPC4 off-target activity of TRPC6 inhibitors, second screen; HEK293 TRPC4/MOR, membrane potential dye fluorescence; channel activated by saturating DAMGO dose; shares compounds with TRPC6 inhibitor; 920 tested, 42% active; inhibition, % at 10 µM;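 active = compounds whose fluorescence signal differed from control wells by over 3 SD, either direction, in both duplicate plates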
TRPC4 spec: mouse TRPC4 modulation by TRPC6 hits, confirmation, selectivity assay for TRPC6 inhibitor project, cell-based, HEK293 TRPC4/mu-opioid, membrane potential dye; shares compounds with TRPC6 inhibitor; membrane potential fluorescence; activity change, negative = inhibition, % at 10 µM; 920 tested, 61% active; AID 2777, 2010;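 active = rise or fall in signal beyond 3 SD of buffer-only wells in both replicate plates, either sign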;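 note: integrated kinetic ratio of fluorescence range over baseline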
HEK293 MPD ctr 2-1: nonspecific membrane potential effects, parental HEK293, confirmation, counter-screen for TRPC6 inhibitor project, cell-based, second counter screen; shares compounds with TRPC6 inhibitor; parental HEK293 membrane potential dye fluorescence; maximal acetylcholine challenge after compound addition; signal change vs control, % at 10 µM; 920 tested, 31% active; AID 2779, 2010;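 active = membrane potential signal moving either way by over 3 SD of the maximum-effect control, in both duplicate plates, meaning non-specific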
HEK293 MPD ctr-1: membrane potential modulation in parental HEK293, confirmation, counter-screen for TRPC6 inhibitor project, cell-based; shares compounds with TRPC6 inhibitor; parental HEK293 membrane potential dye fluorescence; membrane potential signal change, % at 10 µM; 920 tested, 60% active; AID 2780, 2010;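 active = membrane potential signal shifting up or down by more than 3 SD of buffer-only wells, on both duplicate plates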
HEK293 MPD ctr-2: parental HEK293 membrane potential modulation, confirmation, counter-screen for TRPC6 modulator project, cell-based; shares compounds with TRPC6 inhibitor; membrane potential dye fluorescence; membrane potential signal change, % at 10 µM; 2,400 tested, 51% active; AID 488924, 2010;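 active = membrane potential signal moves up or down beyond 5 SD from buffer-only wells, on both duplicate plates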
HEK293 MPD ctr 2-2: parental HEK293 nonspecific activity of TRPC6 modulators, second screen; shares compounds with TRPC6 inhibitor; 2,400 tested, 14% active; membrane potential dye fluorescence; after compound, maximal acetylcholine stimulation; inhibition, % at 10 µM;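 active = membrane potential signal drops by more than 5 SD from the mean control signal, in both duplicate plates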;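 note: plate controls were acetylcholine ECmax control wells for no effect and buffer only wells for full effect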
TRPC4 ctr mod: TRPC4 modulation by TRPC6 hit compounds, confirmation, selectivity assay for TRPC6 modulator project, cell-based, HEK293 TRPC4/mu-opioid, membrane potential dye, mouse | membrane potential fluorescence | 2,400 tested, 69% active | shares compounds with TRPC6 inhibitor | percent change from control (negative = decrease, positive = increase), % at 10 µM;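 active = membrane potential signal moved up or down beyond 5 SD of buffer control wells, in both duplicate plates, actives on both sides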;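 note: plate controls were assay buffer wells for no effect and DAMGO maximal-effect wells for full effect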
TRPC4 ctr inh 2: second check of whether TRPC6 modulators also affect mouse TRPC4; HEK293 TRPC4/mu-opioid, membrane potential dye fluorescence; stimulated with maximal-effect DAMGO; shares compounds with TRPC6 inhibitor; inhibition, % at 10 µM; 2,400 tested, 55% active;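 active = drop in membrane potential signal beyond 5 SD of the control wells in both duplicate plates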;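 note: TRPC4 counter screen for TRPC6 hits run under conditions tuned for TRPC6 not TRPC4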
TRPC6 inh conf: mouse TRPC6 channel inhibitors, confirmation, HEK293 cells, membrane potential dye, duplicate; shares compounds with TRPC6 inhibitor; ACh-evoked depolarization; inhibition, % at 10 µM; 3,300 tested, 43% active;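 active = fluorescence ratio falls more than 5 SD below the full-stimulation control mean, in both duplicate runs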;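 note: integrated fluorescence ratio of peak minus minimum over baseline after agonist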
TRPC6 act conf: mouse TRPC6 channel activators, confirmation, HEK293 cells, membrane potential dye, duplicate. shares compounds with TRPC6 inhibitor. HEK293-TRPC6 membrane potential dye fluorescence, FDSS. activation, % at 10 µM. 2,800 tested, 11% active. AID 488961, 2010;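 active = ratio signal rise beyond 5 SD above unstimulated control wells' mean, seen in both duplicate runs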;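 note: plate controls were buffer EC0 wells for no effect and acetylcholine ECmax response for full effect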
Numbers without * were called inactive; i = inactive; . = no result shown. An excerpt weighted towards active compounds, which were near 2.3% of everything screened.

SMILES	TRPC4 inh	TRPC6 inhibitor	TRPC4 agonist	TRPC4 PAM	TRPC6 activator	HEK293 MPD ctr-2	HEK293 MPD ctr 2-2	TRPC4 ctr mod	TRPC4 ctr inh 2	TRPC6 inh conf	TRPC6 act conf	others
O=C(NN=C1CCCC1)c1ccccc1[N+](=O)[O-]	i	-5.6*	i	i	i	i	i	8.0%*	i	i	i
CCCn1c(C)cc(=O)c2cc(NC(=O)c3cnccn3)ccc21	i	-12*	i	i	i	-300%*	86%*	-60%*	60%*	66%*	i
CN(C)CCNC(=O)c1ccc2c(c1)N(Cc1ccc(F)cc1)CCS2	i	-6.4*	i	i	i	i	i	i	74%*	66%*	i
CN1CCN(C(CNS(=O)(=O)c2ccc(Br)cc2)c2ccc3c(c2)OCO3)CC1 (stereo not drawn)	i	i	i	i	i	.	.	.	.	.	.
CN(C)S(=O)(=O)c1cccc(CNCC2COc3ccccc3O2)c1 (stereo not drawn)	i	i	i	i	i	.	.	.	.	.	.
c1ccc(CSc2cc3ccccc3[nH]2)cc1	i	i	i	i	i	.	.	.	.	.	.
Cc1oc(-c2ccc(Cl)cc2)nc1CN1CCC(C(=O)NCC2CCCO2)CC1 (stereo not drawn)	i	i	i	i	i	.	.	.	.	.	.
CCOc1ccc(NC(=O)C2C(c3ccccc3)C2(Cl)Cl)cc1 (stereo not drawn)	i	i	i	i	i	.	.	.	.	.	.
CCN(CC)CCCNCC(=O)Nc1ccc2c(c1)CCC2	i	i	i	i	i	.	.	.	.	.	.
O=C(Nc1nc2ccccc2n1CCN1CCCCC1)c1ccco1	i	-7.9*	i	i	i	.	.	.	.	i	i	TRPC4 spec 2=48%*;TRPC4 spec=-18%*;HEK293 MPD ctr 2-1=i;HEK293 MPD ctr-1=-264%*
Cc1ccc(-c2nc(C(=O)NCCCN3CCOCC3)cc3c2[nH]c2ccccc23)cc1	i	-6.6*	i	i	i	.	.	.	.	i	i	TRPC4 spec 2=58%*;TRPC4 spec=-16%*;HEK293 MPD ctr 2-1=i;HEK293 MPD ctr-1=-166%*
CN(CCNC(=O)c1cc2c(=O)n(C)c3ccccc3c2n1C)Cc1ccccc1	i	-5.2*	i	i	i	i	i	i	56%*	i	i
Clc1cccc(-c2nc(NCCCN3CCOCC3)c3ccccc3n2)c1	i	i	i	i	i	.	.	.	.	.	.
COc1ccc(NC(=O)CCCn2nc(C)c3c(C)n(-c4ccccc4)nc3c2=O)cc1	i	i	i	i	i	.	.	.	.	.	.
CN1CCN(c2ccccc2NC(=O)c2ccc(Br)o2)CC1	i	-9.6*	i	i	i	.	.	.	.	87%*	i	TRPC4 spec 2=28%*;TRPC4 spec=i;HEK293 MPD ctr 2-1=i;HEK293 MPD ctr-1=i
COc1ccc(OC)c(-c2nc(C(=O)NCCCN3CCOCC3)cc3c2[nH]c2ccccc23)c1	i	-6*	i	i	i	i	i	i	48%*	i	i
CC(C)[C@H](NC(=O)C1CCN(S(=O)(=O)c2ccccc2)CC1)C(=O)NCc1ccccc1	i	i	i	i	i	.	.	.	.	.	.
CCN1CCCC(OC(=O)c2cc(-c3ccccc3Cl)nc3ccccc23)C1 (stereo not drawn)	i	-5.5*	i	22*	i	134%*	i	24%*	45%*	i	.
CCS(=O)(=O)N1Cc2ccccc2CC1C(=O)Nc1nnc(SCc2ccc(C#N)cc2)s1 (stereo not drawn)	i	i	i	i	23*	i	i	i	i	i	i
CC(C)CCn1c(O)c(N=NC(=O)c2ccco2)c2ccccc21	i	i	i	i	i	.	.	.	.	.	.
O=C(c1ccc(COc2ccccc2Cl)o1)N1CCCC1	i	i	i	i	i	.	.	.	.	.	.
O=C1C(NS(=O)(=O)c2ccc(Br)cc2)=C(N2CCCCC2)C(=O)c2ccccc21	i	-6.3*	i	i	i	i	i	-20%*	72%*	i	i
COC(=O)c1ccc(CNC(=O)c2coc3ccccc3c2=O)cc1	i	i	i	i	i	.	.	.	.	.	.
Cn1cc(CN(CCCN2CCOCC2)C(=S)Nc2cccc(Cl)c2)c2ccccc21	i	-6.8*	i	i	i	.	.	.	.	i	i	TRPC4 spec 2=i;TRPC4 spec=i;HEK293 MPD ctr 2-1=258%*;HEK293 MPD ctr-1=i
CCOC(=O)c1c(CN2CCN(C)CC2)n(C)c2cc(Br)c(OC)cc12	i	-5.5*	i	i	i	-113%*	i	-22%*	72%*	44%*	i
CCN1C(=O)/C(=C/C=C2/Sc3ccc4ccccc4c3N2CCO)SC1=S	i	i	i	i	i	.	.	.	.	.	.
